Compounds with a hit are over-represented: about 4.3% of the library has one in this group of screens.
Yeast life ext: compounds extending yeast replicative lifespan, primary screen, S. cerevisiae, OD615; S. cerevisiae growth with nicotinamide; deaD strain in restrictive glucose medium; inhibition of the nicotinamide effect, % at 10 µM; 130,000 compounds, 0.68% hits; AID 775, 2007;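 active means inhibition above a set limit, placed 3 SD over the median of all compounds, cut at about 26% in these data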;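 further: 0% = nicotinamide-treated wells and 100% = cells grown without nicotinamide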
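Material: Modified budding yeast, DeaD strain | Medium: Restrictive glucose medium | Probe or stimulus: 1.5 mM nicotinamide | Dosing: Single dose 10 µM compound, 0.25% DMSO | Times: 48 h at 30 °C | Technique: OD615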
WT yeast gro inh: growth inhibition of WT strain, primary screen, mitochondrial fusion inhibitor project, WT and mutant strains, chemical genetic. 190,000 compounds, 2.1% hits. mitochondrial fusion phenotypic screen. inhibition, % at 10 µM; in the data active means inhibition above about 58%; tested in S. cerevisiae
RAM inhibit: inhibitors of the yeast RAM network, primary screen, dse1pr::URA3 reporter, 5-FOA selection | inhibition, % at 50 µM | S. cerevisiae dse1pr::URA3 reporter, 5-FOA growth OD615, 2 d; analog-sensitive cbk1-as2 kinase mutant strain | 190,000 compounds, 1.8% hits;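 active means inhibition above a set limit, 3 SD over mean compound inhibition, cut at about 8.4% in these data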;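 further: 0% = DMSO-only wells with no growth and 100% = 10 µM 1-NA-PP1 full growth; inhibition rescues growth on 5-FOA so higher OD means more RAM inhibition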
BB579 growth dn: growth inhibitors of yeast BB579 in restrictive medium, primary screen, yeast lifespan-shortening project, S. cerevisiae; OD615, 48 h; inhibition, % at 10 µM; 140,000 compounds, 0.51% hits; AID 804, 2007;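 active means inhibition above a set limit, 3 SD over the mean compound inhibition, cut at about 44% in these data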
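test system = yeast BB579 (DeaD) | buffer or medium = restrictive CSMM-D medium | doses = single compound dose of 10 µM, 0.25% DMSO final | times = 4 h preincubation and 48 h exposure at 30 °C | technique = culture absorbance at 615 nm | benchmarks = amphotericin B 10 µg/mL, positive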
* hit, by the source's call; x = no result given.

SMILES | Yeast life ext | WT yeast gro inh | RAM inhibit | BB579 growth dn
CCCCC(C)(O)C/C=C/[C@H]1[C@H](O)CC(=O)[C@@H]1CCCCCCC(=O)OC (some centres undefined) | 32* | -10 | 1 | -39
O=C1NC2(CCCCC2)C(=O)N1CCS(=O)(=O)Oc1ccc(Br)cc1 | x | -1 | 8.8* | x
Cc1ccc(C(=O)Nc2ccc(C)c(S(=O)(=O)Nc3ccccc3Cl)c2)s1 | -1 | 70* | 4 | -24
Cc1cccc(NC(=S)N(Cc2ccco2)C(C)c2cccs2)c1 (centres undefined) | x | 72* | 2 | x
O=P(COCCOCCOCCOCP(=O)(c1ccccc1)c1ccccc1)(c1ccccc1)c1ccccc1 | x | 13 | 1 | x
COC(=O)CCN(C(=O)c1cccc([N+](=O)[O-])c1)c1ccccn1 | x | 2 | 1 | x
COc1ccc(N2CCN(C(=O)CC34CC5CC(CC(C5)C3)C4)CC2)c([N+](=O)[O-])c1 | 1 | 66* | 10.0* | -32
COc1cc(/C=C/C(=O)N2CCCC2)cc(OC)c1OC | -3 | -7 | 2 | -14
COc1ccc(-c2nc(C#N)c(NCc3ccc(F)cc3)o2)cc1OC | -13 | -4 | 8.9* | -7
COc1ccccc1CNC(=O)c1ccccc1OCc1ccc(F)cc1 | -4 | 67* | 6 | -13
CC(C)(C)C(=O)Cn1c(=N)n(Cc2ccccc2Cl)c2ccccc21 | 4 | 14 | 2 | -76
COc1ccc(Nc2nc(NN)nc(C)c2[N+](=O)[O-])cc1 | x | 1 | 2 | x
O=c1cc(-c2ccccc2)n(S(=O)(=O)c2ccccc2)o1 | 2 | -21 | -1 | 80*
O=C(c1ccc(COc2ccc(Cl)cc2)cc1)N1CCCCC1 | x | 60* | -2 | x
O=C(C1=C[C@H](C2CCCCC2)C[C@H](OCc2ccc(CO)cc2)O1)N1CCN(Cc2ccc3c(c2)OCO3)CC1 | x | 70* | 0 | x
C=CCn1c(SC)nc2sc3c(c2c1=O)CCc1ccccc1-3 | -5 | 17 | 9.0* | -37
CCN1CC(CN(C)Cc2cn(-c3cccc(C)c3)nc2-c2cccc(F)c2)CC1=O (centres undefined) | x | 22 | 1 | x
O=C1NCCCC1C(=O)N/N=C/c1cccc(O)c1 (centres undefined) | -1 | -22 | 0 | 100*
COc1ccc(S(=O)(=O)n2oc(=O)cc2-c2ccccc2)cc1OC | 18 | 4 | -1 | 57*
CC(C)OC(=O)CC(=O)CSc1nc2c(c(-c3cccs3)c1C#N)CCC2 | 7 | 11 | 10* | -29
CCOC(=O)c1c(NC(=S)Nc2ccc(Cl)cc2)sc(C)c1C | -8 | 0 | 5 | -42
S=C(NCCc1ccccc1)Nc1ccc(Nc2ccccc2)cc1 | x | 82* | 2 | x
COc1cc(CNn2cn[nH]c2=S)cc(Cl)c1OCc1ccc(F)cc1 | -8 | 66* | -2 | 4
Cc1nnc(SCC(=O)N2CCN(c3ccccc3)CC2)n(N)c1=O | x | 5 | 2 | x
CN(C)c1ccc(NC(=O)c2sc(SCC(=O)Nc3nccs3)nc2N)cc1 | -1 | 19 | 4 | -46
SMILES | Yeast life ext | WT yeast gro inh | RAM inhibit | BB579 growth dn
N#Cc1ccccc1S(=O)(=O)N1CCN(c2cnccn2)CC1 | x | -10 | -1 | x
COc1cc(-n2c(=O)c3ccccc3n(CC(=O)c3ccc(F)cc3)c2=O)cc(OC)c1OC | x | -6 | 3 | x
O=C(c1cccs1)N(Cc1nc2sc3c(c2c(=O)[nH]1)CCCC3)C1CCCC1 | 9 | 61* | -1 | -16
CC12CC3(C)CC(C)(C1)CC(C(=O)NC(=S)N1CCOCC1)(C2)C3 | 0 | 5 | -1 | -14
Clc1ccc(N/N=C/c2ccncc2)cc1Cl | -12 | 64 | 0 | 49*
O=C(COc1ccccc1)Nc1ccccc1Oc1ccccc1 | 2 | 62* | 2 | -17
CCOC(=O)Nc1cccc(OCC(=O)Nc2ccccc2OCC)c1 | -14 | 12 | 9.6* | -70
O=S(=O)(/N=C(/Nc1ccccn1)c1ccccc1)c1ccccc1 | 10 | 21 | 1 | -54
COC(=O)Cc1ccc(NC(=S)NCc2ccccc2OC)cc1 | x | 11 | 0 | x
CN1C(=O)C(Cl)(Cl)C(=O)c2ccccc21 | 47* | -2 | 1 | -47
O=C(c1ccco1)N1CCN(C(c2ccccc2)c2nnnn2C2CCCC2)CC1 (centres undefined) | x | -14 | 0 | -14
COc1ccc(C2CC(c3ccccc3)=NN2c2ccc(S(N)(=O)=O)cc2)cc1 (centres undefined) | x | 66* | 9.3* | x
CCOc1ccccc1-c1nc(C(N)=O)c2[nH]c(=O)n(-c3ccccc3)c2n1 | -5 | -4 | 9.7* | -26
CCOC(=O)C1CCCCN1C(=O)CCc1c(C)nc2cc(-c3ccccc3)nn2c1C (centres undefined) | 10 | 4 | 0 | 48*
COc1ccc(NC(=S)N(CCCN2CCCC2)Cc2cccn2Cc2ccc(Cl)cc2)cc1Cl | x | 87* | 3 | x
CC(C)(C)NC(=S)Nc1ccc(Nc2ccccc2)cc1 | -19 | 73* | 4 | -5
CC1=Nc2ccccc2/C1=C/c1sc(=S)n(-c2cccc(C(=O)O)c2)c1O | x | 7 | 10.0* | x
O=C(Nc1ccc(Br)c2cccnc12)c1ccc(Cn2cc(Cl)cn2)o1 | 6 | 8 | 11* | -43
CCOC(=O)C1=NNC2(c3ccc(Cl)cc3)C(=O)N(c3ccc(C)cc3)C(=O)C12 (centres undefined) | -1 | 3 | 11* | -9
O=[N+]([O-])c1ccccc1/C=C/C=N/n1c(-c2ccccc2)n[nH]c1=S | -6 | 61* | 2 | -27
CC(c1cccs1)N(Cc1ccco1)C(=S)Nc1ccccc1Cl (centres undefined) | x | 63* | 4 | x
CN(NC(=O)c1ccccc1)C1=NS(=O)(=O)c2ccccc21 | x | 0 | 1 | x
S=c1[nH]nc(COc2ccccc2)n1/N=C/C(Cl)=C/c1ccccc1 | -8 | 73* | 5 | -34
CC[n+]1c(/C=C2\C=C(C)CC(C)C2)sc2ccccc21 (centres undefined) | 27* | 19 | 1 | -28
N#Cc1ccc(NC(=O)Nc2ccc(Cl)cc2)cc1 | -16 | 63* | 2 | -35
SMILES | Yeast life ext | WT yeast gro inh | RAM inhibit | BB579 growth dn
COc1ccc(/C=C/C(=O)C2C(=O)C=C(C)OC2=O)cc1O (centres undefined) | 44* | 17 | 2 | -3
N#Cc1nc(-c2ccco2)oc1NCc1ccc(F)cc1 | -20 | 62* | 4 | -19
Cc1nc2c(ccc3nc(NC(=O)Cc4ccccc4)sc32)s1 | -3 | 57 | 11* | -20
CCOC(=O)c1cc(-c2ccc3c(c2)OCCO3)nc2c1c(C)nn2CCC#N | -32 | 6 | 9.0* | -41
Cc1c(-n2c(SCC(=O)NC(C)C)nc3ccccc3c2=O)c(=O)n(-c2ccccc2)n1C | x | -21 | -2 | x
O=C(NC(=S)NCC1CCCO1)c1ccc(Br)o1 (centres undefined) | x | 11 | -1 | x
CCOc1ccc(-c2nc(C#N)c(NCc3ccc4c(c3)OCO4)o2)cc1 | -2 | 9 | 11* | -16
COc1cc(/C=N/OCC(=O)NC2CCCCC2)ccc1OCc1ccccc1 | 0 | -11 | 7 | -16

Screening results (PubChem)
